# Screens: PubChem BioAssay, several laboratories
# Tb MetRS inh – blocks T. brucei methionyl-tRNA synthetase activity; AID 624268; inhibition, % at 11.9 µM; purified T. brucei MetRS, ATP depletion, Kinase-Glo luminescence; 0.4% of 360,000 active;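 active = inhibition above a per-plate cutoff of the control wells' mean inhibition plus 3 SD, cut at about 5.5% in these data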
#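 technique = Kinase-Glo luminescence, ATP depletion format | system = purified MetRS (methionyl-tRNA synthetase) enzyme from Trypanosoma brucei | timing = 15 min preincubation, 2 h reaction, all 25 °C | evaluation = percent inhibition versus plate control medians | dosing = single dose, 11.9 µM final nominal, 0.9% final DMSO | also added = substrates ATP, L-methionine and bulk Escherichia coli tRNA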
# AI-2 QS modul – modulates the Vibrio harveyi AI-2 quorum sensing system | Vibrio harveyi JMH597 AI-2 luminescence/OD600 ratio, 9 h; active compounds read low; strain lacks LuxN and CqsS sensors; 0 = neutral-control median | activity change, % at 7.5 µM | 0.4% of 300,000 active | AID 2094; in the data active = activity change below about -75%, passing the limit was not always enough;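 note: luminescence divided by OD600 gain over 9 h not by final OD600 alone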
# bovine MsrA act – bovine methionine sulfoxide reductase A activation; purified bovine MsrA, absorbance read-out; AID 602163; activation, % at 10.6 µM; 0.3% of 360,000 active; in the data active = activation above about 7.5%
# AHR act – activators of human aryl hydrocarbon receptor. activation, % at 5 µM. AHR-responsive luciferase reporter cells, luminescence. P35869. 2.5% of 320,000 active; in the data active = activation above about 47%
# MsrA inh – inhibitors of bovine MsrA; purified bovine MsrA, absorbance read-out; inhibition, % at 15.5 µM; 0.75% of 360,000 active; AID 651718; in the data active = inhibition above about 4.5%
# m5-HT2A agonist – agonists of mouse serotonin 5-HT2A receptor (HTR2A) | CHO-K1 mHTR2A beta-arrestin complementation, luminescence; percent of 30 µM serotonin response | activation, % at 7.6 µM | 0.66% of 360,000 active;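 active = activation above a run cutoff, the mean activation of all tested compounds plus 3 SD, cut at about 14% in these data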
# Target sequence (P35363 whole entry, looked up): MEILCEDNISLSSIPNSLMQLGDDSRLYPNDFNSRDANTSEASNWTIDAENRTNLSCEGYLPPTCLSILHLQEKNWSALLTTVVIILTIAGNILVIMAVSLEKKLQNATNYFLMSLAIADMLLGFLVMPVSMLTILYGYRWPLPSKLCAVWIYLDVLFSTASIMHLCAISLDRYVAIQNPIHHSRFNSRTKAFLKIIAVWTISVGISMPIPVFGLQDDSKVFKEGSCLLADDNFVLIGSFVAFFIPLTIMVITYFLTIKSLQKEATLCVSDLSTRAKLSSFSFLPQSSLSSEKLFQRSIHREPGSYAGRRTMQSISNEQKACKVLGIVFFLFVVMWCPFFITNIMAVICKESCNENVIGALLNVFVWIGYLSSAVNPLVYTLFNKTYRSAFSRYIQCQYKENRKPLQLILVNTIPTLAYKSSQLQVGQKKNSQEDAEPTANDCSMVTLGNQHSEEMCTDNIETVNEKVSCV
# AHR act cf – confirmation of human aryl hydrocarbon receptor activators; shares compounds with AHR act; human cells, AHR-responsive luciferase reporter, luminescence; activation, % at 9 µM; 87% of 2,300 active; in the data active = activation above about 49%;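 note: HepG2 hepatoma cells carrying a DRE-driven firefly luciferase reporter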
# PXR act counter – PXR activation, counter-screen for AHR activators; shares compounds with AHR act; cell-based PXR reporter, luciferase luminescence; activation, % at 11.6 µM; 88% of 2,300 active; AID 434939; in the data active = activation above about 11%;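 note: human hepatoma DPX-2 cells expressing full-length human PXR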
# Numbers stand for hits; 0 = inactive; - = not tested or not shown. In the library only some 4.4% were active in any assay of this set; here they are far more common.
SMILES,Tb MetRS inh,AI-2 QS modul,bovine MsrA act,AHR act,MsrA inh,m5-HT2A agonist,AHR act cf,PXR act counter
CNC(=O)NC(=O)C(c1ccccc1)N(C)CC1COc2ccccc2O1 (stereo not drawn),0,0,0,0,0,0,-,-
O=C(Nc1ccc(F)c(F)c1)c1ccc2c(c1)OCO2,0,0,0,0,0,0,-,-
COc1ccccc1CNS(=O)(=O)c1ccc(F)cc1Br,-,-,-,-,0,-,-,-
CCOC(=O)Oc1ccc2c(=O)c(Oc3cc(C)cc(C)c3)coc2c1,0,0,0,0,0,0,-,-
O=C(Nc1ccc(F)cc1)c1ccc2nsnc2c1,0,0,0,96,0,0,124,26
S=c1nc2ccccc2c2nc(-c3ccccc3Br)[nH]n12,0,0,0,123,0,0,130,38
CC(C)c1ccc2nc(NC(=O)C3CC3)sc2c1,0,0,0,89,0,0,79,39
COc1ccc(-c2coc3cc(OC)cc(OC)c3c2=O)cc1,0,0,0,93,0,0,132,26
Cc1cc(C)cc(NC(=S)Nc2ccccn2)c1,0,0,0,91,0,0,112,27
CC1NC(=O)c2cc3ccccc3cc2-n2c1nc1ccc(F)cc1c2=O (stereo not drawn),0,-,0,-,0,0,-,-
O=C(Nc1nccs1)c1ccc(Br)cc1,0,0,0,0,0,0,-,-
O=c1cc(O)c2ccc(O)cc2o1,0,0,0,0,0,0,-,-
CC(=O)Nc1ccc(NC(=O)C(F)(F)F)cc1,0,0,0,0,0,0,-,-
Cc1ccc(CNC(=O)NCc2ccccc2)cc1,0,0,0,0,0,0,-,-
Cc1nnc2c(-c3ccccc3)nc3ccccc3n12,0,0,0,89,0,0,109,13
Cc1ccc(C(=O)NCCNC(=O)c2ccc(C)o2)o1,0,0,0,0,0,0,-,-
O=C(Nc1ccc(F)cc1)c1nsc(Cl)c1Cl,0,0,0,83,0,0,222,40
O=[S@]1Oc2ccccc2-c2ccccc21,0,0,0,0,0,0,-,-
O=C(NCc1ccncc1)Nc1cc(Cl)ccc1Cl,0,0,0,97,0,0,63,26
O=C(C(=O)N1CCC(CNS(=O)(=O)c2cc(C(F)(F)F)cc(C(F)(F)F)c2)CC1)c1cccs1,-,-,-,-,0,-,-,-
COC(=O)c1cc2c(c3c4cc(C)ccc4n(S(=O)(=O)c4ccc(C)cc4)c13)C(=O)N(Cc1ccc(N(C)C)cc1)C2,-,-,-,-,0,-,-,-
COC(=O)C1=C(C)N(Cc2ccc(C(F)(F)F)cc2)C(=NCc2cc(OC)c(OC)c(OC)c2)NC1c1cccc(Cl)c1 (stereo not drawn),-,-,-,-,0,-,-,-
COc1ccc(NC(=O)CSc2nnc3c4c(nc(-c5ccccc5)n23)CC(C)(C)OC4)cc1,0,0,0,109,0,0,0,25
Nc1[nH]c(C(=O)c2ccc(Br)cc2)c(-c2ccc(F)cc2)c1C(=O)NCCc1c[nH]c2ccccc12,-,-,-,-,0,-,-,-
c1ccc(OCc2nnc3sc(-c4cccs4)nn23)cc1,0,0,0,139,0,0,81,18
SMILES,Tb MetRS inh,AI-2 QS modul,bovine MsrA act,AHR act,MsrA inh,m5-HT2A agonist,AHR act cf,PXR act counter
Cn1ccc2cc(NC(=O)Nc3cccnc3)ccc21,0,0,0,89,0,0,55,21
O=C(Nc1ccc(F)cc1)c1ccc2nc[nH]c2c1,0,0,0,147,0,0,136,14
CC(C)c1ccc(NC2CCCN(C(=O)c3ccnc(Cl)c3)C2)cc1 (stereo not drawn),0,0,0,0,0,0,-,-
O=C(N[C@H](C(=O)N1CCC[C@H]1C(=O)NC1CCCC1)C1CCCCC1)c1ccccc1,-,-,-,-,0,-,-,-
Cc1cccc(NC(=O)CCC(=O)N/N=C/c2ccco2)c1,0,0,0,0,0,0,-,-
CCc1nnc(NC(=O)CSc2nc(C)cc(C)c2C#N)s1,0,0,0,102,0,0,62,45
Cc1noc(C(=O)Nc2ccc3c(c2)OCO3)c1Cl,0,0,0,125,0,0,148,26
COc1cccc(/C=N/NC(=O)c2cc3c(OC)ccc(OC)c3[nH]2)c1O,0,0,0,84,0,0,0,0
COc1ccc(Cn2cc(CN3CCc4onc(-c5ccccc5OC)c4C3=O)nn2)cc1,0,-,0,-,0,0,-,-
CSc1ccccc1NC(=O)CN(C)C(C)C(=O)NCc1ccc2c(c1)OCO2 (stereo not drawn),0,-,0,0,0,0,-,-
COCCNC(=O)C1(C)CCCN(Cc2ccc(Cl)c(Cl)c2)C1 (stereo not drawn),0,-,0,-,-,0,-,-
Cc1cc(N2CCN(CC(C)(C)O)C[C@@H]2C)ccc1N1CCN(CC(C)(C)O)[C@@H](C)C1,-,-,-,-,0,-,-,-
NC(=NCc1ccco1)NC(=O)c1ccccc1,0,0,0,0,0,0,-,-
COc1ccc(/C=N/NC(=O)c2cccc(NC(=O)c3ccc(F)cc3)c2)c(C(=O)O)c1OC,0,0,0,106,0,0,93,-
CN(Cc1cn(C)nc1-c1ccccc1F)Cc1nccn1C,0,0,0,0,0,0,-,-
COC(=O)[C@]12C[C@H](CC(=O)N3CCN(C(=O)c4ccco4)CC3)C(=O)N(Cc3ccc4c(c3)OCO4)C1=C[C@H](COCc1ccccc1)O[C@@H]2C,-,-,-,-,0,-,-,-
O=C(Cn1nnc(-c2ccccc2)n1)NNC(=O)c1ccccc1,0,0,0,0,0,0,-,-
Cn1cnc([N+](=O)[O-])c1Oc1cccc2ccccc12,0,0,0,82,0,0,82,21
C=CCNC(=O)c1ccccc1NC(=O)c1cccc2ccccc12,0,0,0,94,0,0,89,84
Cc1cccc(Nc2nc3ccccc3s2)c1C,0,0,0,101,0,0,50,72
CCCN(C(=O)CCc1cn(CCC)c2ccccc12)c1ccc(Oc2cccnc2)cc1,-,-,-,-,0,-,-,-
Nc1nnc(SCC(=O)c2cccc([N+](=O)[O-])c2)s1,0,0,0,0,0,0,-,-
COc1ccc(/C=C/c2nc(-c3ccccc3O)n[nH]2)cc1,0,0,0,94,0,0,0,0
COc1ccc(/C=C/C(=O)c2cc3c(cc2N)OCO3)cc1,0,0,0,96,0,0,128,26
